Source: ChEMBL document CHEMBL1128288, “7-Azetidinylquinolones as antibacterial agents. 3. Synthesis, properties and structure-activity relationships of the stereoisomers containing a 7-(3-amino-2-methyl-1-azetidinyl) moiety” (J Med Chem, 1995)
In brackets after ≈: the same amount, converted by molar mass.

Columns and labels:
Escherichia coli [1] = assay: In vivo efficacy as ED50 against Escherichia coli HM-42 by oral administration in mice.; assay type: functional; details: Escherichia coli, po; read-out: ED50
In short: (§1)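 Mice, 4 groups of 10, infected intraperitoneally with slightly more than the LD100 of the organism. A single oral dose was given immediately after infection, with four doses (one per group) chosen from in vitro activity. Survival was scored after one week. ED50 (total dose, mg/kg, protecting 50%) was interpolated among group survival rates.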

[2] = tested on: Staphylococcus epidermidis; assay: In vitro antibacterial activity measured as minimum inhibitory concentration was evaluated on Staphylococcus epidermidis ATCC 155-1 (Se).; assay type: functional; details: Staphylococcus epidermidis, ATCC 155-1; read-out: MIC
In short: (§2)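 Serial 2-fold agar dilution in Mueller Hinton medium, run side by side with reference quinolones. Inoculum 10^5 cfu/mL; compound range 0.007–16 µg/mL.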

Klebsiella pneumoniae = assay: In vitro antibacterial activity measured as minimum inhibitory concentration was evaluated on klebsiella pneumoniae ATCC 10031 (Kp).; assay type: functional; details: Klebsiella pneumoniae, ATCC 10031; read-out: MIC
In short: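 Serial 2-fold agar dilution in Mueller Hinton medium, run side by side with reference quinolones.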

Bacillus cereus = assay: In vitro antibacterial activity measured as minimum inhibitory concentration was evaluated on Bacillus cereus ATCC 11778 (Bc).; assay type: functional; details: Bacillus cereus, ATCC 11778; read-out: MIC; in short: as §2
Staphylococcus aureus [3] = assay: In vivo efficacy as ED50 against Staphylococcus aureus HS-93 by oral administration in mice.; assay type: functional; details: Staphylococcus aureus, po; read-out: ED50; in short: as §1
Morganella morganii = assay: In vitro antibacterial activity measured as minimum inhibitory concentration was evaluated on morganella morganii ATCC 8019 (Mm).; assay type: functional; details: Morganella morganii, ATCC 8019; read-out: MIC; in short: as §2
Enterococcus faecalis = assay: In vitro antibacterial activity measured as minimum inhibitory concentration was evaluated on Streptococcus faecalis ATCC 10541 (Sf).; assay type: functional; details: Enterococcus faecalis, ATCC 10541; read-out: MIC; in short: as §2
Bacillus subtilis = assay: In vitro antibacterial activity measured as minimum inhibitory concentration was evaluated on Bacillus subtilis ATCC 6633(Bs).; assay type: functional; details: Bacillus subtilis, ATCC 6633; read-out: MIC; in short: as §2
Pseudomonas aeruginosa [4] = assay: In vivo efficacy as ED50 against Pseudomonas aeruginosa HS-116 by oral administration in mice.; assay type: functional; details: Pseudomonas aeruginosa, po; read-out: ED50; in short: as §1
Proteus vulgaris = assay: In vitro antibacterial activity measured as minimum inhibitory concentration was evaluated on proteus vulgaris ATCC 8427 (Pv).; assay type: functional; details: Proteus vulgaris, ATCC 8427; read-out: MIC; in short: as §2
Escherichia coli [5] = assay: In vitro antibacterial activity measured as minimum inhibitory concentration, was evaluated on Escherichia coli ATCC 23559(Ec).; assay type: functional; details: Escherichia coli, ATCC 23559; read-out: MIC; in short: as §2
Pseudomonas aeruginosa [6] = assay: In vitro antibacterial activity measured as minimum inhibitory concentration was evaluated on Pseudomonas aeruginosa ATCC 10145 (Pa).; assay type: functional; details: Pseudomonas aeruginosa, ATCC 10145; read-out: MIC; in short: as §2
[7] = mouse, in vivo, po, 50 mg/kg
Enterobacter cloacae = assay: In vitro antibacterial activity measured as minimum inhibitory concentration, was evaluated on Enterobacter cloacae ATCC 23355 (Ecl).; assay type: functional; details: Enterobacter cloacae, ATCC 23355; read-out: MIC
Staphylococcus aureus [8] = assay: In vitro antibacterial activity measured as minimum inhibitory concentration was evaluated on Staphylococcus aureus ATCC 25178 (Sa).; assay type: functional; details: Staphylococcus aureus, ATCC 25178; read-out: MIC; in short: as §2
[9] = Solubility at pH 7.4 buffer.; assay type: physicochemical
In short: (§3)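 Excess solid was shaken 24 h at 25 °C in water or in 0.05 M phosphate buffer pH 7.4, then filtered (0.22 µm) with the first portion discarded. The filtrate was diluted with 0.1 N HCl or NaOH and measured spectrophotometrically at the compound's absorbance maximum.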

[10] = Solubility in water was determined at 25 degrees Centigrade; assay type: physicochemical; in short: as §3

Row | Structure (SMILES) | ED50 (Escherichia coli [1]) | MIC [2] | MIC (Klebsiella pneumoniae) | MIC (Bacillus cereus) | ED50 (Staphylococcus aureus [3]) | MIC (Morganella morganii) | MIC (Enterococcus faecalis) | MIC (Bacillus subtilis) | ED50 (Pseudomonas aeruginosa [4]) | MIC (Proteus vulgaris) | MIC (Escherichia coli [5]) | MIC (Pseudomonas aeruginosa [6]) | AUC [7] | MIC (Enterobacter cloacae) | MIC (Staphylococcus aureus [8]) | solubility [9] | solubility [10]
1 | CCn1cc(C(=O)O)c(=O)c2cc(F)c(N3C[C@H](N)[C@H]3C)c(F)c21 | 3.9 mg/kg | 0.25 µg/mL (≈ 0.741 µM) | 0.06 µg/mL (≈ 0.178 µM) | 0.25 µg/mL (≈ 0.741 µM) | 5.9 mg/kg | 0.12 µg/mL (≈ 0.356 µM) | 2 µg/mL (≈ 5.93 µM) | 0.12 µg/mL (≈ 0.356 µM) | 60 mg/kg | 0.5 µg/mL (≈ 1.48 µM) | 0.12 µg/mL (≈ 0.356 µM) | 2 µg/mL (≈ 5.93 µM) | 21000 ng·h/mL | 0.12 µg/mL (≈ 0.356 µM) | 0.25 µg/mL (≈ 0.741 µM) | – | –
2 | CCC[C@H](N)C(=O)N[C@@H]1CN(c2cc3c(cc2F)c(=O)c(C(=O)O)cn3-c2ccc(F)cc2F)[C@H]1C | – | 0.5 µg/mL (≈ 0.995 µM) | 0.25 µg/mL (≈ 0.498 µM) | 0.5 µg/mL (≈ 0.995 µM) | – | 4 µg/mL (≈ 7.96 µM) | 4 µg/mL (≈ 7.96 µM) | 0.25 µg/mL (≈ 0.498 µM) | – | 8 µg/mL (≈ 15.9 µM) | 0.5 µg/mL (≈ 0.995 µM) | 16 µg/mL (≈ 31.8 µM) | – | 1 µg/mL (≈ 1.99 µM) | 0.5 µg/mL (≈ 0.995 µM) | > 500 µg/mL | > 500 µg/mL
3 | C[C@@H]1[C@@H](NC(=O)[C@@H](C)N)CN1c1nc2c(cc1F)c(=O)c(C(=O)O)cn2C1CC1 | – | 0.25 µg/mL (≈ 0.62 µM) | 8 µg/mL (≈ 19.8 µM) | 1 µg/mL (≈ 2.48 µM) | – | 8 µg/mL (≈ 19.8 µM) | 1 µg/mL (≈ 2.48 µM) | 0.5 µg/mL (≈ 1.24 µM) | – | 8 µg/mL (≈ 19.8 µM) | 1 µg/mL (≈ 2.48 µM) | 16 µg/mL (≈ 39.7 µM) | 0 ng·h/mL | 4 µg/mL (≈ 9.92 µM) | 1 µg/mL (≈ 2.48 µM) | > 500 µg/mL | > 500 µg/mL
4 | C[C@H](N)C(=O)N[C@@H](C)C(=O)N[C@@H]1CN(c2nc3c(cc2F)c(=O)c(C(=O)O)cn3C2CC2)[C@H]1C | – | 8 µg/mL (≈ 16.9 µM) | 8 µg/mL (≈ 16.9 µM) | 16 µg/mL (≈ 33.7 µM) | – | 4 µg/mL (≈ 8.43 µM) | 16 µg/mL (≈ 33.7 µM) | 1 µg/mL (≈ 2.11 µM) | – | 8 µg/mL (≈ 16.9 µM) | 2 µg/mL (≈ 4.22 µM) | 16 µg/mL (≈ 33.7 µM) | 19200 ng·h/mL | 2 µg/mL (≈ 4.22 µM) | 4 µg/mL (≈ 8.43 µM) | > 500 µg/mL | > 500 µg/mL
5 | C[C@H](N)C(=O)N[C@@H]1CN(c2nc3c(cc2F)c(=O)c(C(=O)O)cn3C2CC2)[C@H]1C | – | 0.5 µg/mL (≈ 1.24 µM) | 0.06 µg/mL (≈ 0.149 µM) | 1 µg/mL (≈ 2.48 µM) | – | 0.5 µg/mL (≈ 1.24 µM) | 8 µg/mL (≈ 19.8 µM) | 0.12 µg/mL (≈ 0.297 µM) | – | 1 µg/mL (≈ 2.48 µM) | 0.12 µg/mL (≈ 0.297 µM) | 8 µg/mL (≈ 19.8 µM) | 28800 ng·h/mL | 0.12 µg/mL (≈ 0.297 µM) | 0.5 µg/mL (≈ 1.24 µM) | > 500 µg/mL | > 500 µg/mL
6 | C[C@@H](N)C(=O)N[C@@H]1CN(c2nc3c(cc2F)c(=O)c(C(=O)O)cn3C2CC2)[C@H]1C | – | 1 µg/mL (≈ 2.48 µM) | 0.5 µg/mL (≈ 1.24 µM) | 0.5 µg/mL (≈ 1.24 µM) | – | 2 µg/mL (≈ 4.96 µM) | 1 µg/mL (≈ 2.48 µM) | 0.12 µg/mL (≈ 0.297 µM) | – | 2 µg/mL (≈ 4.96 µM) | 0.25 µg/mL (≈ 0.62 µM) | 8 µg/mL (≈ 19.8 µM) | 400 ng·h/mL | 0.25 µg/mL (≈ 0.62 µM) | 0.25 µg/mL (≈ 0.62 µM) | 386 µg/mL (≈ 957 µM) | 495 µg/mL (≈ 1230 µM)
